Bioassay records deposited in PubChem BioAssay by The Scripps Research Institute Molecular Screening Center.
Sampled rows, rich in hits. Any-hit rate of the full collection: about 3%.
CHRM4 antagonist = CHRM4 antagonism in calcium assay; CHO-hM4 cells, ACh EC80, Fluo-8 calcium fluorescence; inhibition, % at 3 µM; hit rate 0.73% among 360,000;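 active = inhibition above its plate's cutoff, the mean inhibition of sample wells plus 3 SD, cut at about 27% in these data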
Target sequence (P08173 whole entry, looked up): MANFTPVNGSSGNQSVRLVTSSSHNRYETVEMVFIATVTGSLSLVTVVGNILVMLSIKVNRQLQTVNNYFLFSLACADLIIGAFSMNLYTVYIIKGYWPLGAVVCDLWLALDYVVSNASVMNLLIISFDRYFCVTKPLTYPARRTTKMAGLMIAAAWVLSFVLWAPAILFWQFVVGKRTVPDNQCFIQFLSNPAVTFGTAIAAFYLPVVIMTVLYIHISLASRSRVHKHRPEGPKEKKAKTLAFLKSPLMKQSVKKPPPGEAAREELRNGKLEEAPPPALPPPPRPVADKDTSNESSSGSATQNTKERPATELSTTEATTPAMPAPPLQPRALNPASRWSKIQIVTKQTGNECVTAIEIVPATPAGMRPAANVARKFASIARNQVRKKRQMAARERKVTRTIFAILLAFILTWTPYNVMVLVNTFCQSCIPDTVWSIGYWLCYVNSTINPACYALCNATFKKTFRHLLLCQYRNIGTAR
M4 ag = agonists of human muscarinic M4 receptor (CHRM4); hit rate 0.14% among 360,000; CHO-K1 hM4/Gqi5, Fluo-8 calcium fluorescence; vehicle 0%, full acetylcholine response 100%; P08173; activation, % at 3 µM;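 active = activation above the run mean over all test wells plus 3 SD, cut at about 32% in these data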;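 also: peak over basal fluorescence ratio per well then scaled between controls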
TAAR1 antag = antagonists of human TAAR1. Q96RJ0. CHO RD-HGA16 TAAR1, Fluo-8 calcium fluorescence, antagonist. inhibition, % at 3 µM. hit rate 1.5% among 360,000;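 active = inhibition above a per-plate cutoff, the mean inhibition of test compounds on that plate plus 3 SD, cut at about 49% in these data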
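test system = CHO RD-HGA16 cells bearing hTAAR1 | replication = singlicate | controls = DMSO-only wells and EC80 β-PEA-stimulated wells | reagent = EC80 β-phenethylamine stimulus | read-out basis = percent inhibition of PEA-evoked calcium signal, max/basal emission ratio | schedule = seeding 17-24 h prior, 75-min 37 °C, 30-min RT dye loading | signal = kinetic Fluo-8 calcium fluorescence measurement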
M4 PAM = potentiates acetylcholine response at human M4 receptor. P08173. CHO-K1 hM4/Gqi5, Fluo-8 calcium fluorescence, ACh EC20; 0% = ACh EC20, 100% = maximal ACh. activation, % at 3 µM. hit rate 0.4% among 360,000;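 active = activation above its plate's cutoff, the mean activation of sample wells plus 3 SD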
TAAR1 ag = agonists of human TAAR1 | Q96RJ0 | CHO RD-HGA16 TAAR1, Fluo-8 calcium fluorescence; vehicle wells 0%, saturating PEA agonist 100% | activation, % at 3 µM | hit rate 0.99% among 360,000 | AID 624467;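 active = activation above the mean activation of all test compounds in the run plus 3 SD, cut at about 38% in these data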
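Signal – calcium-sensitive Fluo-8 signal, excitation 470-495, emission 515-575 nm · System – RD-HGA16 (CHO) cells co-expressing Gα16 and hTAAR1 · Incubation – 17-24 h seeding, 75 min 37 °C dye, 30 min RT · Compound dosing – 3 µM single concentration · Repeats – no replicates (n 1)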
Large screens that a line does not name were inactive; ! = a repeat was not active.

COC(=O)[C@@]1(C(C)C)N=C(c2cc(OC)c(OC)c(OC)c2)[C@]2(O1)C(=O)Nc1ccc(F)cc12	none
Cc1cccn2c(CN[C@@H]3CCCC[C@H]3c3ccccc3)c(C(=O)N3CCOCC3)nc12	none
O=C(NCCN1CCOCC1)c1ccc2c(c1)N(Cc1ccc(Cl)cc1)C(=O)CS2	none
CN(CCN(C)C(C)(C)C)C(=O)C(c1ccccc1)c1ccccc1	CHRM4 antagonist 91
CN(CC(=O)N1CCN(C2CCCCC2)CC1)S(=O)(=O)c1cccc2nsnc12	CHRM4 antagonist 29
Cc1ccc(N2CCN(C(=O)C(=O)c3cccc([N+](=O)[O-])c3)CC2)cc1	none
COc1cccc(C=NNC(=S)NC2CC3CCC2C3)c1O (configuration not stated)	none (no result: CHRM4 antagonist, M4 ag, M4 PAM)
Cc1cc(C)nc(Nc2nc(C(N)CCc3ccccc3)cs2)n1 (configuration not stated)	none
CSc1nncc(-c2ccc(F)cc2)n1	M4 ag 33.0
Cc1cccc(NC(=O)COC(=O)CCc2c[nH]c3ccccc23)c1C	M4 PAM 22
Cc1ccc(CN2CCC=CS2(=O)=O)cc1	none (no result: CHRM4 antagonist, M4 ag, M4 PAM)
Cc1ccccc1-c1ccc2c(c1)[C@@H]1C[C@H](N(C)C(=O)c3ccco3)[C@H]([C@H](C)O)CN1CC2	none (no result: CHRM4 antagonist, M4 ag, M4 PAM)
COc1ccc(NC(=O)C2CCCN(CCCc3ccccc3)C2)cc1OCC(C)C (configuration not stated)	CHRM4 antagonist 29
O=[N+]([O-])c1cc(C(F)(F)F)cc([N+](=O)[O-])c1NCCNC(=S)Nc1ccc(Cl)c(Cl)c1	CHRM4 antagonist 31
Cc1ccccc1C(=O)Nc1ccc(C(=O)N/N=C/c2ccc(O)c(Br)c2)cc1	TAAR1 antag 52.0
Cc1ccccc1N=C(NOCc1ccc(Cl)cc1Cl)c1nonc1N	none
CCOc1ccccc1NC(=O)C(Sc1ccccc1)c1ccccc1 (configuration not stated)	TAAR1 antag 57
Cc1cc(O)c(NC(=O)c2cccc([N+](=O)[O-])c2)cc1C	none
COc1ccc(CCNC(=O)c2cccc(C(=O)NCCc3ccc(OC)cc3)n2)cc1	TAAR1 antag 54.1
COc1ccccc1Cc1c(-c2ccc(C#N)cc2)nc2c(C)cc(Br)cn12	none
CC(=O)c1cccc(NS(=O)(=O)c2ccc(N/C=C\C(=O)c3ccc(F)cc3)cc2)c1	TAAR1 antag 70
CCCCCNC(=O)C(C1CC1)n1c(=O)c(-c2ccco2)nc2ccccc21 (configuration not stated)	none
Cc1ccc(S(=O)(=O)Nc2nc(-c3ccccc3)cs2)cc1	none
CC1(C)SC(C)(C)N(C=O)C1C(=O)O (configuration not stated)	none
CS/C(=N/S(=O)(=O)c1ccc(C)cc1)c1ccccc1	M4 PAM 24.0
O=C1CN(S(=O)(=O)c2ccc(Cl)cc2)CC(=O)N1CCc1ccccc1	TAAR1 antag 56
NCC(c1ccc(Cl)cc1Cl)c1c[nH]c2ccccc12 (configuration not stated)	M4 ag 35.3, TAAR1 ag 45.4
COc1cccc(CNC(=O)[C@H]2CCCN2C(=O)[C@H]2CCCN2C(=O)c2ccc(C)cc2)c1	none (no result: CHRM4 antagonist, M4 ag, M4 PAM)
Cc1ccc(S(=O)(=O)Nc2cccc3cccnc23)cc1	CHRM4 antagonist 32
COc1cc(/C=C2\C(=O)N(CCC#N)N=C2C)ccc1OCC(=O)Nc1ccccc1	TAAR1 antag 54.3
NCC(c1ccccc1Cl)c1c[nH]c2ccccc12 (configuration not stated)	none
O=C(Nc1cccc(S(=O)(=O)NCc2ccco2)c1)c1cc(-c2ccccc2)nc2ccccc12	TAAR1 antag 59.0
CCN(CC#CCC(O)(c1ccccc1)C1CCCC1)C(C)C (configuration not stated)	CHRM4 antagonist 92
NC(=O)c1c(N)[nH]c(C(=O)c2ccccc2)c1-c1ccc(Br)cc1	none (no result: CHRM4 antagonist, M4 ag, M4 PAM)
Cc1cc(C)c2sc(N(CCCN(C)C)C(=O)c3ccc(S(=O)(=O)N(C)C4CCCCC4)cc3)nc2c1	TAAR1 ag 41
CCCCCCCCCCOC(=O)Cn1c(COc2ccccc2)[n+](C)c2ccccc21	CHRM4 antagonist 37.7
C[C@H](O)[C@@H]1C(=O)N2CCc3c([nH]c4c(-c5ccccc5)cccc34)[C@@H]2C[C@@H]1N(C)C(=O)c1ccccc1F	none (no result: CHRM4 antagonist, M4 ag, M4 PAM)
Cc1ccc2oc(C(=O)NCc3ccccc3)cc(=O)c2c1	none
COCCCNCCCCOc1ccc(Br)cc1C	TAAR1 ag 41.4
COc1ccc2c(c1)C(=O)C1(CC2)OC1c1cccnc1 (configuration not stated)	none
COc1ccccc1CNC1CCCc2ccccc21 (configuration not stated)	CHRM4 antagonist 29.6
COc1ccc(CN2C[C@@]3(O)CC[C@@H](O)[C@@H](OC)[C@@H]3[C@@]2(C)[C@H](O)CC=C(C)C)cc1	none (no result: CHRM4 antagonist, M4 ag, M4 PAM)
O=C(Nc1ccccc1C(F)(F)F)N1CCN(C(c2ccccc2)c2ccccc2)CC1	CHRM4 antagonist 35.3
COC(=O)C1CC2=C(CCC2=O)N(c2ccccc2)C1=O (configuration not stated)	none
COc1cc(/C=C2\SC(=S)N(Nc3ncc(C(F)(F)F)cc3Cl)C2=O)ccc1O	CHRM4 antagonist 39, TAAR1 antag 66, TAAR1 ag 52
O=C(CCSCc1ccccc1F)NCCc1ccccc1	TAAR1 antag 76, TAAR1 ag 39
CC(C)CC1NC(=O)c2cccnc2-n2c1nc1cc(F)ccc1c2=O (configuration not stated)	none
CC(C)C(=O)NCCn1ccc2ccccc21	M4 PAM 30
COc1ccc(CN(C(=O)c2snc(C(N)=O)c2N)C(C)C(=O)NCc2ccc(F)cc2)cc1 (configuration not stated)	none
COc1ccc(C(=O)CSc2nnc(NC(=O)C3CC(=O)N(c4ccccc4C)C3)s2)cc1 (configuration not stated)	TAAR1 antag 53
CCN(CC)CCNC(=O)c1ccc(NC(=O)c2cc(S(=O)(=O)N3CCCCC3)ccc2C)cc1	CHRM4 antagonist 69
Fc1ccc([C@@H]2CCNC[C@H]2COc2ccc3c(c2)OCO3)cc1	CHRM4 antagonist 34!
COC(=O)[C@]12C[C@H](CC(=O)N3CCC(c4ccccc4)CC3)C(=O)N(CCC3=CCCCC3)C1=C[C@H](COCc1ccccc1)O[C@@H]2C	none (no result: CHRM4 antagonist, M4 ag, M4 PAM)
